# Screening data (PubChem BioAssay)
# Rows were chosen to be rich in hits. Some 1.8% of all compounds tested hit in one or more screens of this group.
# CSN deneddyl inh: blocks human CSN-mediated cullin deneddylation; Purified CSN, SCF-Nedd8-OG deneddylation, fluorescence polarization; AID 651999; 360,000 compounds, 0.38% hits; inhibition, % at 12.5 µM; Q92905;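 active means pattern-corrected inhibition above about 35%, with an unprinted fluorescence ratio check between 0.5 and 1.5, limit read from the data, passing the limit was not always enough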;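 further: 0% = enzyme with substrate and 100% = substrate without enzyme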
#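 Assay system: Purified human Csn5 enzyme expressed in HEK293T cells | Amount: Enzyme 0.24 nM | Measured by: Fluorescence polarization readout | Medium: Tris/NaCl/DTT buffer, pH 7.5 | Compound dosing: One concentration, 12.5 µM, 0.25% DMSO | Times: 90 min incubation of compound, enzyme and substrate at room temperature | Control set: no-enzyme wells high, enzyme-with-substrate wells low | Read-out: % inhibition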
# SUMO HTRF inh: inhibitors of human SUMOylation (UBC9) | HTRF SUMOylation assay, SAE1/SAE2 + UBC9, in vitro | inhibition, % at 35 µM | 290,000 compounds, 0.36% hits | AID 2006; in the data active means inhibition above about 50%, passing the limit was not always enough
# SENP1 inh: inhibitors of human SENP1 SUMO protease catalytic domain; Q9P0U3; recombinant SENP1 catalytic domain, CyPet-SUMO1-YPet FRET cleavage; inhibition, % at 10 µM; 360,000 compounds, 0.21% hits; AID 624204;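 active means inhibition at least 30% at 10 µM, raw YFP signal under a set limit, fluorescence ratio 0.5 to 1.5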;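 further: 0% = enzyme with DMSO and 100% = no enzyme wells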
#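 Test system: human SENP1 catalytic domain; medium: Tris pH 8 buffer plus EDTA, NaCl, BME, BSA, NP40, catalase; incubation: 50 min reaction at room temperature; technique: FRET, CFP and YFP emission; controls: no-enzyme low control and enzyme-plus-DMSO high control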
# HNF4A DNA FP: change in binding of human HNF4 alpha to DNA. P41235. HNF4a-FITC DNA binding, fluorescence polarization, 1 h. activity change, % at 10 µM. 360,000 compounds, 0.3% hits. AID 1224865; in the data active means activity change above about 30%, passing the limit was not always enough
# Rpn11 block: inhibitors of human proteasome Rpn11; human 26S proteasome, Ub4-pepOG fluorescence polarization; 20S core pre-blocked with epoxomicin; calls only at 20 µM; 360,000 compounds, 0.59% hits; AID 588493;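 active means inhibition at 20 µM, scaled to each plate's controls, above about 33%, limit read from the data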
# Target sequence (O00487 whole entry, looked up): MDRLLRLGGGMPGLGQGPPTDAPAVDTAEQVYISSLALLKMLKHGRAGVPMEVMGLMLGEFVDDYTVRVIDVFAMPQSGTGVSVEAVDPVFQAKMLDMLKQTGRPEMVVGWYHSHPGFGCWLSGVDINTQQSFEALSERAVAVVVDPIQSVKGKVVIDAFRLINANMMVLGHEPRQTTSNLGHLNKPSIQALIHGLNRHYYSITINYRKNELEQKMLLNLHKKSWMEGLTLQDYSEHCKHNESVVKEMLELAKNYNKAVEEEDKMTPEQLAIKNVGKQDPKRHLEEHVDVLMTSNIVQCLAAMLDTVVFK
# TPT1 inhibitor: inhibitors of Candida albicans tRNA 2'-phosphotransferase TPT1; recombinant caTPT1, FP RNA substrate dephosphorylation; 300,000 compounds, 0.81% hits; inhibition, % at 5 µM; AID 1962;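 active means inhibition above the mean of all tested compounds plus 3 SD, set per screening campaign, cut at about 24% in these data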;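 further: plate controls were DMSO alone for no effect and ferristatin control at 100 nM for full effect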
# caTPT1 confirm: TPT1 (C. albicans) inhibition, confirmation; shares compounds with TPT1 inhibitor; recombinant caTPT1, fluorescence polarization, RNase T1 coupled; inhibition, % at 5 µM; 2,400 compounds, 74% hits; AID 2149;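 active means inhibition above the primary screen limit, the mean inhibition of all tested compounds plus 3 SD, cut at about 25% in these data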
# RNase T1 counter: blocks Aspergillus oryzae RNase T1, a TPT1 counter-screen; RNase T1 cleavage, fluorescence polarization, 1536-well; inhibition, % at 5 µM; 2,400 compounds, 83% hits; shares compounds with TPT1 inhibitor; AID 2153;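 active means inhibition above the solvent-only control well mean plus 3 SD, limit set per screening run, cut at about 23% in these data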;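 further: plate controls were DMSO wells with enzyme for no effect and wells without RNase T1 for full effect; inhibitors block cleavage so intact labeled substrate keeps polarization high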
# Target sequence (P00651 whole entry, looked up): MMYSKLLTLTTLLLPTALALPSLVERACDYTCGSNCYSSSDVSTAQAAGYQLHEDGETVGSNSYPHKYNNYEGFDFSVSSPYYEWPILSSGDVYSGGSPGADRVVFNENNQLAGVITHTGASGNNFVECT
# CSN5 deneddyl: Csn5 (human) deneddylation inhibition, single-concentration validation | shares compounds with CSN deneddyl inh | Csn5 deneddylation of SCF-Nedd8OG, fluorescence polarization, 90 min | inhibition, % at 16.6 µM | 540 compounds, 62% hits | AID 720654; in the data active means inhibition above about 50%;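 further: 0% = DMSO with enzyme and 100% = no enzyme wells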
# MMP2 cntr CSN: MMP-2 (human) inhibition, counter-screen for CSN hits; shares compounds with CSN deneddyl inh; recombinant MMP-2, FRET substrate fluorescence, 60 min; inhibition, % at 16.6 µM; 540 compounds, 33% hits; AID 720655;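 active means corrected plate-normalized z-score of 5 or more, or -5 or less, or inhibition of 15% or more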;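 further: plate controls were DMSO wells with enzyme for no effect and buffer wells lacking MMP-2 for full effect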
# Thrombin counter: thrombin (bovine) inhibition, counter-screen for CSN hits; shares compounds with CSN deneddyl inh; bovine thrombin cleavage of Ub4-pepOG, fluorescence polarization; inhibition, % at 16.6 µM; 540 compounds, 49% hits;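 active means inhibition at or above a set limit, with a fluorescence interference ratio between 0.5 and a set maximum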
# Active calls of the source: *; i = inactive; nt = no result given; + = active, no number.
SMILES,CSN deneddyl inh,SUMO HTRF inh,SENP1 inh,HNF4A DNA FP,Rpn11 block,TPT1 inhibitor,caTPT1 confirm,RNase T1 counter,CSN5 deneddyl,MMP2 cntr CSN,Thrombin counter
COc1cc(/C=C2\SC(c3ccc(C)cc3)=NC2=O)ccc1O,72*,-36,0,78*,+,80*,98*,101*,-11,0,50*
N#C/C(=C\c1ccc(N2CCOCC2)o1)C(=O)NCCc1ccccc1,98*,6,-24,188,nt,+,181*,171*,+,-19,-5
O=C(N/N=C/c1c(O)ccc2ccccc12)c1cccc(C(F)(F)F)c1,69*,-35,-28,92*,nt,135*,149*,137*,63*,-25*,49*
CC1=NN(c2ccccc2)C(=O)/C1=C/N(C)C,-2,14,3,-1,i,-2,nt,nt,nt,nt,nt
CCOc1cc(/C=C(/C#N)C(=O)Nc2ccc(O)cc2)cc(Br)c1O,63*,-16,6,54*,nt,+,171*,164*,14,-21,68*
C=CCN1C=CC(=CC=C(C#N)C#N)C=C1,91*,-9,-47,119,nt,137*,158*,155*,98*,8,79*
O=C(COC(=O)CN1C(=O)NC2(CCCC2)C1=O)Nc1ccc(C(F)(F)F)cc1[N+](=O)[O-],-2,nt,-1,-5,i,-3,nt,nt,nt,nt,nt
CC1=NN(c2ccccc2)C(=O)/C1=C\C=C1/N(C)c2ccccc2C1(C)C,80*,4,48*,109*,nt,74*,74*,84*,65*,1,71*
COc1ccc2nc(N3C(=O)/C(=C/c4ccccc4)NC3=S)sc2c1,95*,-13,31,108,nt,111*,115*,119*,92*,-12,74*
O=C1NC[C@H](CCCCN2C[C@@H](Cc3ccccc3)N(CCC3CCCCC3)C(=O)C2=O)N(CCC2CCCCC2)C1=O,-2,nt,2,0,nt,nt,nt,nt,nt,nt,nt
O=C(O)c1ccccc1C=NNc1ccc([N+](=O)[O-])cn1,2,nt,-35,1,i,nt,nt,nt,nt,nt,nt
CSc1ncc(Cl)c(C(=O)Nc2ccccc2Cl)n1,5,8,0,0,i,-3,nt,nt,nt,nt,nt
Cc1ccc(/C=C/c2ccc(N(C)C)cc2)[n+](C)c1,47*,-9,87,89*,nt,36*,46*,56*,40*,-92*,68*
CCCN1C=CC(=CC=C(C#N)C#N)C=C1,83*,-28,-42,121,nt,144*,165*,161*,23,5,83*
O=c1[nH]c(SCc2ccc([N+](=O)[O-])cc2)nc2[nH]ncc12,-1,5,5,-1,i,-2,nt,nt,nt,nt,nt
CC(C)N1CCc2c(sc(NC(=O)c3ccc(S(=O)(=O)N4CCc5ccccc54)cc3)c2C(N)=O)C1,47*,-24,-32,53*,nt,82*,84*,93*,nt,7,-84
O=C(O)c1cccc(-c2ccc(/C=N/Nc3ccc([N+](=O)[O-])cc3)o2)c1,93*,36,-49,124,nt,124*,126*,120*,51*,-5,49
